From PubChem BioAssay
V1R ag counter = V1a receptor agonism, counter-screen for OXTR agonists; P37288; CHO-V1R cells, Fluo-8 calcium fluorescence, agonist mode; 0% DMSO, 100% 3 nM vasopressin; activation, % at 3 µM; 320,000 compounds, 0.25% hits;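 active = activation above the mean activation of all tested compounds plus 3 SD, per screening run, cut at about 20% in these data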;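 also: signal is peak over basal fluorescence ratio across a 100 second FLIPR read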
Target sequence (P37288 whole entry, looked up): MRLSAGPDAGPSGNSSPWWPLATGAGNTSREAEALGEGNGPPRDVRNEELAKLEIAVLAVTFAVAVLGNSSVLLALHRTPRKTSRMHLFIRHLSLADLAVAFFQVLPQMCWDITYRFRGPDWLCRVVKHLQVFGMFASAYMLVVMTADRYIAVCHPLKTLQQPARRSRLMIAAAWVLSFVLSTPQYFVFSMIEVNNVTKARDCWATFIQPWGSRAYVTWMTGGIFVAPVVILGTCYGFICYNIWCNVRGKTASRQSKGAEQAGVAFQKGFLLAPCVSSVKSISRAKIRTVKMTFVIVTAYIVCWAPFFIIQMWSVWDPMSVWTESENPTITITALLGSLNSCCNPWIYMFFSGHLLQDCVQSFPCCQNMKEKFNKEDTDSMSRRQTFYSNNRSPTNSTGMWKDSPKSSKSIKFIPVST
TAAR1 ag = agonists of human TAAR1; Q96RJ0; CHO RD-HGA16 TAAR1, Fluo-8 calcium fluorescence; vehicle wells 0%, saturating PEA agonist 100%; activation, % at 3 µM; 360,000 compounds, 0.99% hits;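 active = activation above the mean activation of all test compounds in the run plus 3 SD, cut at about 38% in these data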
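Test system: RD-HGA16 (CHO) cells co-expressing Gα16 and hTAAR1 / Benchmarks: DMSO vehicle as 0%, PEA at EC100 as 100% / Repeats: no replicates (n 1) / Measure: % activation from peak over basal fluorescence ratio, DMSO-to-PEA scaled / Timing: 17-24 h plating, Fluo-8 75 min 37 °C, 30 min RT / Technique: kinetic Fluo-8 calcium fluorescence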
OXTR agonist = agonists of human oxytocin receptor. P30559. CHO-OTR cells, Fluo-8 calcium fluorescence; normalized: DMSO 0%, oxytocin 100%. activation, % at 3 µM. 320,000 compounds, 0.32% hits. AID 2435;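 active = activation above the mean of all tested compounds plus 3 SD, cutoff set per screening run, cut at about 20% in these data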;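 also: peak over basal fluorescence ratio from a 100 s FLIPR kinetic read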
OXTR potentiate = human OXTR potentiation; 320,000 compounds, 0.061% hits; CHO-OTR cells, Fluo-8 calcium fluorescence, potentiator mode; 0% = oxytocin EC15, 100% = EC100; activation, % at 3 µM;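 active = activation above that plate's cutoff, the mean activation of tested compounds plus 3 SD, cut at about 6.6% in these data, passing the limit was not always enough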;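 also: 100% uses oxytocin at 75 nM as the full agonist control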
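Material: human OTR in CHO cells. Compound: 3.0 µM, one dose. Timing: compound 6 min at room temperature before oxytocin, 100 s read. Evaluation: % activation of max/min ratio relative to oxytocin controls. Replication: single well per compound, singlicate. Signal: Fluo-8 calcium dye fluorescence.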
TAAR1 antagonist = antagonists of human TAAR1; inhibition, % at 3 µM; 360,000 compounds, 1.5% hits; CHO RD-HGA16 TAAR1, Fluo-8 calcium fluorescence, antagonist; Q96RJ0;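 active = inhibition above a per-plate cutoff, the mean inhibition of test compounds on that plate plus 3 SD, cut at about 49% in these data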;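 also: 0% = DMSO plus EC80 beta-PEA response and 100% = DMSO alone without agonist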
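System: CHO RD-HGA16 cells bearing hTAAR1. Reagent: EC80 β-phenethylamine stimulus. Schedule: seeding 17-24 h prior, 75-min 37 °C, 30-min RT dye loading. Signal: Fluo-8 intracellular calcium dye fluorescence, real-time kinetic reads. Read-out: % inhibition from peak post-agonist over basal fluorescence ratio. Benchmarks: vehicle wells and EC80 agonist wells. Replicates: n of 1.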
nonsel antag count = nonselective antagonist in TAAR1 antagonist counter-screen; shares compounds with TAAR1 antagonist; counterscreen cell line, calcium fluorescence, antagonist mode; inhibition, % at 3 µM; 2,400 compounds, 77% hits; AID 651780; in the data active = inhibition above about 22%;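 also: CHO-Ga16 host cells stimulated with ATP at an EC80 level; 0% = agonist EC80 plus vehicle and 100% = vehicle without agonist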
TAAR1 antag conf = human TAAR1 antagonism, confirmed | shares compounds with TAAR1 antagonist | TAAR1-expressing cells, fluorescence antagonist read-out | inhibition, % at 3 µM | 2,400 compounds, 40% hits | AID 651785; in the data active = inhibition above about 49%;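 also: CHO-Ga16 host cells challenged with agonist PEA near its EC80; 0% = agonist at EC80 plus vehicle and 100% = vehicle with no agonist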
Ga16 ag counter = nonselective Ga16 agonist in TAAR1 antagonist counter-screen; shares compounds with TAAR1 antagonist; Ga16-expressing cells, calcium fluorescence, agonist counterscreen; activation, % at 3 µM; 2,400 compounds, 18% hits; in the data active = activation above about 12%;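 also: 0% = vehicle wells and 100% = saturating stimulus response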
TAAR1 ag counter = activates human TAAR1 in antagonist counter-screen. 2,400 compounds, 2% hits. AID 651955. activation, % at 3 µM. shares compounds with TAAR1 antagonist. hTAAR1 cell line, fluorescence activation, agonist mode; in the data active = activation above about 37%;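 also: CHO cells stably expressing TAAR1 with calcium dye readout; 0% = DMSO vehicle and 100% = full agonist response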
An asterisk follows results filed as active; · = no result shown. Compounds with a hit are over-represented: about 2.3% of the library has one in this group of screens.

SMILES	V1R ag counter	TAAR1 ag	OXTR agonist	OXTR potentiate	TAAR1 antagonist	nonsel antag count	TAAR1 antag conf	Ga16 ag counter	TAAR1 ag counter
COc1ccc(Nc2nc(N)nc(CN3CCC(C)CC3)n2)cc1	-1	0	-1	-15	-27	·	·	·	·
O=C1CCCCC1C(Nc1ccc(Br)cc1)c1ccccc1 (stereo unspecified)	-2	25	-3	-11	41	·	·	·	·
COCCCNC(=O)C1CCN(S(=O)(=O)c2ccc3nc4c(c(C(=O)O)c3c2)CCCCC4)CC1	0	1	-1	-9	0	·	·	·	·
CCOC(=O)c1c(C)[nH]c(C(=O)COC(=O)/C=C/c2ccc(OC(F)F)cc2)c1C	0	0	0	-2	-3	·	·	·	·
CSC1=NCCN1C(=O)c1c(-c2c(F)cccc2Cl)noc1C	2	5	1	-6	-2	·	·	·	·
O=C1NC[C@@H](c2ccccc2)OC(=O)[C@@H](Cc2ccc(F)cc2)CC/C=C/C[C@H]1CC(=O)N(CCO)Cc1ccccc1	0	35	-1	-9	59*	20	32	9	6
C[C@H]1CN(C(=O)OC(C)(C)C)CCN1c1ccc(N2CCS(=O)(=O)CC2)c(C#N)c1	·	21	·	·	67*	47*	60*	16*	13
O=C(Nc1cccc(-c2csc(Nc3ccccc3)n2)c1)c1cc([N+](=O)[O-])cc(C(F)(F)F)c1	0	1	-1	-8	55*	15	29	2	2
Cc1cccn2c(=O)c3cc(C#N)c(=NC(=O)c4cccs4)n(CCCOC(C)C)c3nc12	-1	14	-2	-8	67*	24*	48	9	8
CC(=O)c1ccc(NC(=O)COC(=O)c2c[nH]c3ccccc23)cc1	2	10	11	-5	32	·	·	·	·
CCCOc1ccc(-c2c(C(=O)N/N=C/c3cccnc3)nnn2-c2nonc2N)cc1	5	5	1	3	-17	·	·	·	·
COc1ccc(-c2cc(C(=O)N3CCN(c4ncccn4)CC3)c3ccccc3n2)cc1	3	35	-2	-4	52*	29*	48	10	8
CC1(C(=O)Nc2cnc3ccccc3c2)CCN1Cc1ccccc1Cl (stereo unspecified)	·	1	·	·	46	·	·	·	·
COc1ccccc1N1CCN(C(=O)CCc2nnc3ccc(N4CCC(C)CC4)nn23)CC1	-2	7	-3	-15	53*	22*	43	8	10
Cc1ccc(C(C(=O)NCC2CCCO2)N(Cc2ccccc2)C(=O)c2ccc(-c3ccccc3)[nH]2)o1 (stereo unspecified)	-1	9	-1	-10	67*	31*	42	8	14
O=C(Cc1ccc(NC(=O)C2CCN(C(=O)C3CC3)CC2)cc1)Nc1cccc(C(=O)N2CCCCC2)c1	·	3	·	·	-17	·	·	·	·
COc1cccc(NC(=O)CSC2=NN3CCCC(=O)N=C3S2)c1	9	3	4	-12	104*	2	6	5	5
O=C(Nc1cccc(S(=O)(=O)C(F)F)c1)c1ccc(Cl)c(S(=O)(=O)N2CCOCC2)c1	15	35	11	-19	74*	50*	65*	19*	23
CC(C)C(=O)NCCCc1ccccc1	0	7	0	-6	10	·	·	·	·
COc1ccc(-c2nnn(CC(=O)N(CCCN3CCOCC3)C(C(=O)NC3CCCC3)c3ccco3)n2)cc1 (stereo unspecified)	0	1	0	-18	-5	·	·	·	·
N#CC(c1ccc(Cl)cc1)c1nc2ccccc2nc1C(F)(F)F (stereo unspecified)	0	-1	-1	-5	57*	7	31	1	-2
CN(Cc1ccccc1)S(=O)(=O)c1ccc(NS(=O)(=O)Cc2ccccc2)cc1	7	11	7	-14	55*	35*	52*	9	6
O=C(OCC(=O)N(Cc1ccccc1)Cc1ccccc1)c1cccc(O)c1	0	7	-1	-3	63*	26*	40	2	2
Oc1[nH]c2ccccc2c1N=Nc1nc(Nc2ccccc2)nc(N2CCOCC2)n1	-1	11	-1	-5	53*	29*	45	6	9
COc1ccc(F)cc1-c1cc(C(=O)NCc2ccccc2)[nH]n1	·	2	·	·	-1	·	·	·	·
SMILES	V1R ag counter	TAAR1 ag	OXTR agonist	OXTR potentiate	TAAR1 antagonist	nonsel antag count	TAAR1 antag conf	Ga16 ag counter	TAAR1 ag counter
COc1ccc(N2CCN(C(=O)c3cc4c(C)nc5ccccc5c4o3)CC2)cc1	5	4	3	-15	62*	37*	51*	12*	10
COCCNC(=O)C(c1cccs1)N(Cc1ccccc1)C(=O)Cn1nnc2ccccc21 (stereo unspecified)	1	17	0	-7	2	·	·	·	·
O=C(NCCC1=CCCCC1)C1CCN(S(=O)(=O)c2ccccc2)CC1	1	0	0	-3	13	·	·	·	·
Cc1ccc(-c2nc3cccnc3s2)cc1NS(=O)(=O)c1ccc2c(c1)OCCO2	2	9	4	-6	59*	30*	37	7	2
COc1ccc2[nH]c(=O)c(CN(Cc3nnnn3Cc3ccco3)C3CCCCC3)cc2c1	-1	25	-1	-17	67*	28*	51*	12*	18
CCCCCCCC1c2c(c(C)c(C)oc2=O)Oc2c(C)c(C)oc(=O)c21	-1	10	0	2	11	·	·	·	·
CCc1c(-c2cccc(Br)c2)ncn1Cc1cccc(-c2ccccc2)c1	·	2	·	·	0	·	·	·	·
Cc1nc(-c2cccc(NC(=O)c3ccc(-n4nccc4C)cc3)c2)cs1	-1	30	-1	-5	69*	33*	46	10	7
COc1cccc(CNC(=O)[C@H]2CCCN2C(=O)[C@H]2CCCN2C(=O)c2ccc(Cl)cc2)c1	·	1	·	·	-7	·	·	·	·
